TRPC4 PAM: positive allosteric modulators of TRPC4, primary screen, cell-based, mouse TRPC4beta, HEK293 mu-opioid, Fluo-4 calcium; B-score at 10 µM; 310,000 tested, 0.42% active; DAMGO EC20, Fluo-4 Ca2+ flux; stronger effect = higher value; AID 2227, 2009;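 active = B-score of calcium response area above 5 SD of library B-scores, with initial fluorescence ratio within 5 SD of library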
Kir21 block: inhibitors of mouse Kir2.1 inward-rectifier potassium channel | Inward rectifier potassium channel 2 (Mus musculus), P35561 | HEK293-Kir2.1, FluxOR thallium flux fluorescence; stronger effect = lower value | B-score at 10 µM | 310,000 tested, 0.85% active | AID 1672, 2009;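 active = fluorescence ratio B-score at or below minus 3 SD of library scores, with starting-brightness B-score within 2 SD, cut at about -4.2 in these data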;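 note: channel flux triggered by added potassium and thallium sulfate stimulus; B-score of peak minus minimum fluorescence over baseline after thallium stimulus; more negative B-score means stronger Kir2.1 block with less thallium influx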
Target sequence (P35561 whole entry, looked up): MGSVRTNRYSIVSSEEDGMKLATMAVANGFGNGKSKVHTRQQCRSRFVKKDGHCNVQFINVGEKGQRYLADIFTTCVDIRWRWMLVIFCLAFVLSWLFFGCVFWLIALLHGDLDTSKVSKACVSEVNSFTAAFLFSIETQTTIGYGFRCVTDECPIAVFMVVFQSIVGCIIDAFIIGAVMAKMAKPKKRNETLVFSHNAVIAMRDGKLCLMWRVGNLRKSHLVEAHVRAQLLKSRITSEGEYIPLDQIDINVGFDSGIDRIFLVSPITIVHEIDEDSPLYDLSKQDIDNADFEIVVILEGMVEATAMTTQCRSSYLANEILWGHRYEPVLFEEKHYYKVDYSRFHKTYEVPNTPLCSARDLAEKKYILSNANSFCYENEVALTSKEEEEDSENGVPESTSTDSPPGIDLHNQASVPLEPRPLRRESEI
TRPC4 act: activators of mouse TRPC4 channel, primary screen, Fluo4 calcium, HEK293 TRPC4beta/mu-opioid cells; Fluo4 calcium fluorescence; stronger effect = higher value; Short transient receptor potential channel 4 (Mus musculus), Q9QUQ5; 310,000 tested, 0.49% active; B-score at 10 µM;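 active = B-score above 5 SD of library B-scores, and initial fluorescence ratio not above library mean plus 5 SD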;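 note: positive B-score marks a calcium rise read as TRPC4 activation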
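Incubation: 45 min room-temperature Fluo4 loading, 110 s read / System: HEK293 cells stably co-expressing mouse TRPC4beta and mu-opioid receptor / Signal: Fluo4 fluorescence, kinetic / Control set: buffer (low) and maximal DAMGO (high) / Measure: integrated baseline-normalised fluorescence ratio, converted to per-well B score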
TRPC4 inh: inhibitors of mouse TRPC4 channel, primary screen, Fluo4 calcium, HEK293 TRPC4beta/mu-opioid cells. DAMGO-evoked Fluo4 calcium flux; stronger effect = lower value. B-score at 10 µM. 300,000 tested, 0.39% active;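 active = B-score over 3 SD under the library average, no early fluorescence shift, positive overall ratio signal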
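Assay system: Stable TRPC4beta/mu-opioid receptor HEK293 cells | Reagent: DAMGO in two steps, submaximal then maximal | Compound dosing: Single concentration per test compound | Signal: Fluo4 Ca2+ flux fluorescence | Evaluation: Per-well B score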
TRPC6 act: mouse TRPC6 channel activators, primary screen, cell-based, HEK293, membrane potential dye; HEK293-TRPC6 membrane potential dye fluorescence; stronger effect = higher value; B-score at 10 µM; Short transient receptor potential channel 6 (Mus musculus), Q61143; 310,000 tested, 0.13% active; AID 2550, 2010;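 active = B-score of the integrated fluorescence ratio above library mean plus 3 SD, and starting fluorescence ratio within library mean plus 5 SD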;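 note: higher score means more depolarization so channel activation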
TRPC6 inh: mouse TRPC6 channel inhibitors, primary screen, cell-based, HEK293, membrane potential dye; Short transient receptor potential channel 6 (Mus musculus), Q61143; ACh-evoked depolarization; stronger effect = lower value; B-score at 10 µM; 310,000 tested, 1.1% active; AID 2553, 2010;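 active = B-score under library mean minus 3 SD, initial fluorescence not abnormally high, positive integrated signal ratio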;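 note: B-score derived from integrated fluorescence ratio over the kinetic read; more negative B-score means stronger inhibition of depolarization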
Of the large screens only hits and unclear results are named; the others gave an inactive call. Rows were chosen to be rich in hits. Some 3% of all compounds tested hit in one or more screens of this group.

Cc1ccc(S(=O)(=O)Nc2ccc(O)c3cccnc23)cc1	Kir21 block -4.5
O=C(Cn1cccc1C(=O)c1ccccc1)NCCC1=CCCCC1	Kir21 block -6.8
CN(C)C(CNC(=O)C1CCN(S(=O)(=O)c2cccc(C(F)(F)F)c2)CC1)c1ccccc1 (stereo unspecified)	TRPC4 act 48, TRPC4 inh -8
Cc1cc(N2CCCCC2)nc2c(C)cccc12	none
Cc1nc(N2CCCCC2)c(C#N)c(C)c1[N+](=O)[O-]	TRPC4 inh -5
Cc1ccc(-c2noc(CCC(=O)NCCN3CCc4ccccc4C3)n2)cc1	Kir21 block -8.8
Fc1ccc(COc2cccc(CNCc3ccncc3)c2)cc1	none
CN(C)c1cccc(C(=O)NCC(c2ccco2)N(C)C)c1 (stereo unspecified)	none
O=C(Nc1ccccc1)C1=C[C@H](c2ccc3c(c2)OCO3)C[C@H](OCc2ccc(CO)cc2)O1	TRPC4 PAM 10
CCC(C)NC(=S)Nc1ccc2nc(N3CCOCC3)cc(C)c2c1 (stereo unspecified)	none
NC(=O)c1ccc[n+](Cc2ccc(-c3ccccc3)cc2)c1	none
Cn1c2c(c(=O)n(C)c1=O)C(C(F)(F)F)(C(F)(F)F)N=C(CCC1CCCCC1)N2	TRPC4 PAM 11
CN(C)CCN(C(=O)c1cccc(Cl)c1)c1nc2c(Cl)cccc2s1	TRPC4 PAM 11
CCn1c(N2CCN(C(=O)Nc3ccc(F)cc3)CC2)nc2ccccc21	TRPC4 act 118
COc1ccc(C(=O)N/C(=C\c2ccccc2)C(=O)NCc2cccnc2)cc1	none
COc1cccc(/C=C2\SC(=S)N(CC3CCCO3)C2=O)c1 (stereo unspecified)	TRPC4 inh -6
CC(=O)Nc1nnc(S(=O)(=O)N2CCN(c3ccc(Cl)cc3[N+](=O)[O-])CC2)s1	none
Cc1cc(NC(=O)CSc2nnc(C)n2C)no1	none
NC(=S)Nc1cc2ccccc2c2ccccc12	TRPC4 PAM 14
CC1OC(OC2C(OC3C(O[C@H]4CC[C@]5(C)C6C=C[C@]78OC[C@@]9(CC[C@@H](C)[C@H](C)C97)[C@H](O)C[C@@]8(C)[C@]6(C)CC[C@H]5C4(C)C)OC(C)C(O)C3O)OC(CO)C(O)C2O)C(O)C(O)C1O (stereo partly specified)	TRPC4 PAM 17, TRPC4 act 376, TRPC6 inh -5.1
Nc1ncc(Br)cc1S(=O)(=O)NCCC(=O)N1CCN(c2ccccc2)CC1	none
CN(Cc1ccccc1)C(=O)C1CCN(S(=O)(=O)c2ccc3nc4c(c(C(=O)O)c3c2)CCCC4)CC1	none
O=C(CCC(=O)N1CCOc2ccc(Cl)cc21)NCCCN1CCC(Cc2ccccc2)CC1	Kir21 block -6.64
O=C(CN1C(=O)NC(Cc2c[nH]c3ccccc23)C1=O)NCC(F)(F)F (stereo unspecified)	none
Cc1ccc(S(=O)(=O)NC(C)(C)CN2CCCCC2)cc1	none
CCOC(=O)c1nc(Nc2ccc(N3CCC(C)CC3)cc2)c2ccccc2n1	none
COc1ccc(C(CCNCc2ccc(N(C)C)cc2)c2ccccc2OC)cc1 (stereo unspecified)	TRPC4 act 63
CC(C)c1ccc(OCc2ccc(C(=O)N3CCCC3)o2)cc1	TRPC4 PAM 42
Cc1ccc(CN(C)CC(=O)NC(C)c2ccccc2)cc1 (stereo unspecified)	Kir21 block -4.3
COc1ccccc1C(=O)NNC(=S)NC(=O)c1cc(OC)c(OC)c(OC)c1	TRPC4 act 62
CCC(C)NCCOCCOc1ccc(Cl)c2ccccc12 (stereo unspecified)	Kir21 block -9.7
OC1(c2ccc(Cl)cc2)CCN(Cc2c[nH]c3ccccc23)CC1	Kir21 block -6.8
C/C(=N\Nc1ccc([N+](=O)[O-])cc1[N+](=O)[O-])C(C)C(C)C (stereo unspecified)	none
COc1ccccc1C(=O)NC1CCN(C(=O)Nc2ccc(C)cc2)CC1	none
CCOC(=O)C1(CCc2ccccc2)CCN(Cc2ccc(OC)cc2)CC1	Kir21 block -5.2, TRPC4 act 119
CCCCN(C(=O)CCn1c(=O)oc2ccccc21)c1ccccc1	Kir21 block -8.2
Cc1ccc2nc(-c3ccccn3)c(NC3CCCC3)n2c1	TRPC4 inh -6
Cc1ccc2c(C)c(C(=O)N3CCCCC3CO)oc2c1C (stereo unspecified)	none
Cc1cc(C)c2sc(N(CCCN(C)C)C(=O)c3ccc(S(=O)(=O)N4CCc5ccccc5C4)cc3)nc2c1	none
Cc1nc(-c2ccc(NC(=O)CC(C)C)cc2)cs1	none
Cc1cc2c(cc1S(=O)(=O)N1CCN(c3cccc(C)c3C)CC1)OCC(=O)N2	none
COc1ccc(CCNC(=O)CSc2ccc(-c3cccs3)nn2)cc1OC	none
CCOC(=O)C1(CCc2ccccc2)CCN(Cc2c(O)cccc2OC)CC1	TRPC4 act 79
CCOC(=O)[C@@H]1[C@H]2COc3ccc(Br)cc3[C@H]2N2C(=O)N(c3cccc(Cl)c3)C(=O)[C@]12C	none
COc1ccccc1/C=C/C1=NC(=C\C=C/c2ccccc2)/C(=O)O1	none
C/C=C(\C)C(=O)NCCN1C2=NC[C@H](Cc3ccccc3)N2C[C@@H]1Cc1ccc(OC)cc1	none
Cc1noc(C)c1COC(=O)[C@H](C)NS(=O)(=O)c1ccc(Cl)c(Cl)c1	Kir21 block -5.2
CC(c1nnnn1C(C)(C)C)N(Cc1cccnc1)Cc1ccccc1Cl (stereo unspecified)	Kir21 block -4.3
O=C1CN=C(Nc2cccc(C(F)(F)F)c2)N1C1CCCC1	TRPC4 inh -6
Cc1ccc2nc(N(CCCN(C)C)C(=O)c3sc4ccccc4c3Cl)sc2c1	TRPC4 PAM 10
CN(C)C(CNc1ncnc2sc3c(c12)CCCCC3)c1ccco1 (stereo unspecified)	TRPC4 act 76
CN(C)CCCN(C(=O)CCc1ccccc1)c1nc2ccc(F)cc2s1	Kir21 block -4.87
Cc1ccc(-n2nc3c(=O)n(CCCC(=O)NC4CCC(C)CC4)nc(C)c3c2C)cc1 (stereo unspecified)	none
O=Cc1c(NC2CCCCC2)c2ccccc2[nH]c1=O	none
CCc1ccccc1N(CC)C(=O)CCc1nc(-c2ccc(C)cc2)no1	none
NC(=O)c1sc(=S)n2c1[nH]c(=O)c1sccc12	TRPC4 PAM 10
